Assay results taken from ChEMBL document CHEMBL5303300, “EUbOPEN Chemogenomics Library - Multiplex” (2023).
Several values for one entry are separate records, joined by “and”; a condition that tells them apart may be missing. Equal entries are not always repeated.

Test system: HEK-293T
Assay: Multiplex assay against HEK293T
Format: toxicity, cell-based
Conditions: human, number of replicates 2
Procedure, shortened: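 Live cells were stained at seeding with Hoechst33342, BioTracker Green Microtubule Cytoskeleton Dye, MitoTracker Red and Annexin V Alexa Fluor 680, then imaged on a CQ1 microscope at 37°C and 5% CO2 after compound addition. CellPathfinder machine-learning gating split cells into Hoechst high-intensity objects or normal cells. Normal cells were split into healthy, pyknosed or fragmented nuclei, and pyknosed cells into mitotic or apoptotic. Tubulin, mitochondrial-mass and membrane-permeability phenotypes are per cents of healthy-nucleus cells.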

[1] = 12 h, 1 µM, compound concentration 1 uM
[2] = 12 h, 10 µM, compound concentration 10 uM
[3] = 24 h, 1 µM, compound concentration 1 uM
[4] = 24 h, 10 µM, compound concentration 10 uM
[5] = 48 h, 1 µM, compound concentration 1 uM
[6] = 48 h, 10 µM, compound concentration 10 uM

## COCCNC1CCC(Nc2cc(-c3csc(NCC4(C#N)CCOCC4)n3)c(Cl)cn2)CC1 (stereo not drawn)
[1]
  Population Apoptotic (%): 38% and 65%
  Population Fragmented Nuclei (%): 4% and 2%
  Population Healthy Nuclei (%): 81% and 83%
  Population Hoechst High Intensity Objects (%): 7% and 9%
  Population Membrane Permeable-Phenotype (%): 3% and 2%
  Population Mitochondria Different-Phenotype (%): 50% and 51%
  Population Mitotic Cells (%): 61% and 34%
  Population Normal (%): 92% and 90%
  Population Pyknosed Nuclei (%): 13% and 14%
  Population Tubulin-Different-Phenotype (%): 76% and 80%
  Total Cell Count: 472 and 403
[2]
  Population Apoptotic (%): 74% and 66%
  Population Fragmented Nuclei (%): 1% and 2%
  Population Healthy Nuclei (%): 77% and 83%
  Population Hoechst High Intensity Objects (%): 10% and 12%
  Population Membrane Permeable-Phenotype (%): 2% and 3%
  Population Mitochondria Different-Phenotype (%): 69% and 65%
  Population Mitotic Cells (%): 25% and 33%
  Population Normal (%): 89% and 87%
  Population Pyknosed Nuclei (%): 20% and 14%
  Population Tubulin-Different-Phenotype (%): 96% and 94%
  Total Cell Count: 313 and 412
[3]
  Population Apoptotic (%): 48% and 66%
  Population Fragmented Nuclei (%): 2% and 4%
  Population Healthy Nuclei (%): 88% and 83%
  Population Hoechst High Intensity Objects (%): 13% and 16%
  Population Membrane Permeable-Phenotype (%): 1% and 2%
  Population Mitochondria Different-Phenotype (%): 62% and 58%
  Population Mitotic Cells (%): 51% and 33%
  Population Normal (%): 86% and 83%
  Population Pyknosed Nuclei (%): 8% and 12%
  Population Tubulin-Different-Phenotype (%): 72% and 74%
  Total Cell Count: 431 and 359
[4]
  Population Apoptotic (%): 91% and 67%
  Population Fragmented Nuclei (%): 3%
  Population Healthy Nuclei (%): 82% and 87%
  Population Hoechst High Intensity Objects (%): 15% and 21%
  Population Membrane Permeable-Phenotype (%): 2%
  Population Mitochondria Different-Phenotype (%): 81% and 75%
  Population Normal (%): 84% and 78%
  Population Pyknosed Nuclei (%): 14% and 8%
  Population Tubulin-Different-Phenotype (%): 93% and 92%
  Total Cell Count: 294 and 402
[5]
  Population Apoptotic (%): 55% and 65%
  Population Fragmented Nuclei (%): 1% and 5%
  Population Healthy Nuclei (%): 91% and 84%
  Population Hoechst High Intensity Objects (%): 14% and 17%
  Population Membrane Permeable-Phenotype (%): 1% and 2%
  Population Mitochondria Different-Phenotype (%): 71% and 68%
  Population Mitotic Cells (%): 45% and 34%
  Population Normal (%): 85% and 82%
  Population Pyknosed Nuclei (%): 7% and 9%
  Population Tubulin-Different-Phenotype (%): 75%
  Total Cell Count: 317 and 304
[6]
  Population Apoptotic (%): 92% and 82%
  Population Fragmented Nuclei (%): 1% and 4%
  Population Healthy Nuclei (%): 78% and 85%
  Population Hoechst High Intensity Objects (%): 13% and 22%
  Population Membrane Permeable-Phenotype (%): 3% and 1%
  Population Mitochondria Different-Phenotype (%): 85% and 82%
  Population Mitotic Cells (%): 7% and 17%
  Population Normal (%): 86% and 77%
  Population Pyknosed Nuclei (%): 19% and 9%
  Population Tubulin-Different-Phenotype (%): 95% and 90%
  Total Cell Count: 237 and 368

## C[C@@H]1CC[C@@]2(OC1)O[C@H]1[C@@H](O)[C@H]3[C@@H]4CC[C@H]5C[C@@H](O[C@@H]6O[C@H](CO)[C@H](O[C@@H]7O[C@H](CO)C(O)[C@H](O[C@@H]8OC[C@@H](O)[C@H](O)[C@H]8O)[C@H]7O[C@@H]7O[C@H](CO)[C@H](O)[C@H](O[C@@H]8O[C@H](CO)[C@@H](O)[C@H](O)[C@H]8O)[C@H]7O)[C@H](O)[C@H]6O)[C@H](O)C[C@]5(C)[C@H]4CC[C@]3(C)[C@H]1[C@@H]2C (stereo partly drawn) [DIGITONIN]
[2]
  Population Apoptotic (%): 61% and 33% and 40% and 57%
  Population Fragmented Nuclei (%): 7% and 2% and 3% and 6%
  Population Healthy Nuclei (%): 79% and 88% and 83% and 81%
  Population Hoechst High Intensity Objects (%): 10% and 5% and 4% and 8%
  Population Membrane Permeable-Phenotype (%): 1% and 3%
  Population Mitochondria Different-Phenotype (%): 14% and 13% and 16% and 17%
  Population Mitotic Cells (%): 38% and 66% and 59% and 42%
  Population Normal (%): 89% and 94% and 95% and 91%
  Population Pyknosed Nuclei (%): 13% and 8% and 12% and 11%
  Population Tubulin-Different-Phenotype (%): 50% and 43% and 44% and 49%
  Total Cell Count: 558 and 637 and 534 and 641
[4]
  Population Apoptotic (%): 44% [middle of 4 runs]
  Population Fragmented Nuclei (%): 5% and 8% and 2% and 10%
  Population Healthy Nuclei (%): 86% and 81% and 90%
  Population Hoechst High Intensity Objects (%): 7% and 9% and 6% and 8%
  Population Membrane Permeable-Phenotype (%): 3% and 2%
  Population Mitochondria Different-Phenotype (%): 4% and 2% and 7% and 3%
  Population Mitotic Cells (%): 67% and 34% and 68% and 55%
  Population Normal (%): 92% and 90% and 93% and 91%
  Population Pyknosed Nuclei (%): 8% and 9% and 6%
  Population Tubulin-Different-Phenotype (%): 26% and 22% and 28% and 17%
  Total Cell Count: 1037 and 963 and 742 and 1134
[6]
  Population Apoptotic (%): 13% and 14% and 23% and 21%
  Population Fragmented Nuclei (%): 13% and 15% and 10% and 17%
  Population Healthy Nuclei (%): 83% and 79% and 85% and 80%
  Population Hoechst High Intensity Objects (%): 10% and 9% and 11%
  Population Membrane Permeable-Phenotype (%): 5% and 3% and 2%
  Population Mitochondria Different-Phenotype (%): 0%
  Population Mitotic Cells (%): 86% and 85% and 76% and 78%
  Population Normal (%): 89% and 90% and 88%
  Population Pyknosed Nuclei (%): 3% and 4% and 2%
  Population Tubulin-Different-Phenotype (%): 13% and 5% and 14% and 6%
  Total Cell Count: 2746 and 2725 and 1654 and 2990
